Screening data from PubChem BioAssay.
Compounds with a hit are over-represented: about 1.8% of the library has one in this group of screens.
CHRM4 antagonist = CHRM4 antagonism in calcium assay | P08173 | CHO-hM4 cells, ACh EC80, Fluo-8 calcium fluorescence | inhibition, % at 3 µM | 0.73% of 360,000 active;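 active means inhibition above its plate's cutoff, the mean inhibition of sample wells plus 3 SD, cut at about 27% in these data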
Target sequence (P08173 whole entry, looked up): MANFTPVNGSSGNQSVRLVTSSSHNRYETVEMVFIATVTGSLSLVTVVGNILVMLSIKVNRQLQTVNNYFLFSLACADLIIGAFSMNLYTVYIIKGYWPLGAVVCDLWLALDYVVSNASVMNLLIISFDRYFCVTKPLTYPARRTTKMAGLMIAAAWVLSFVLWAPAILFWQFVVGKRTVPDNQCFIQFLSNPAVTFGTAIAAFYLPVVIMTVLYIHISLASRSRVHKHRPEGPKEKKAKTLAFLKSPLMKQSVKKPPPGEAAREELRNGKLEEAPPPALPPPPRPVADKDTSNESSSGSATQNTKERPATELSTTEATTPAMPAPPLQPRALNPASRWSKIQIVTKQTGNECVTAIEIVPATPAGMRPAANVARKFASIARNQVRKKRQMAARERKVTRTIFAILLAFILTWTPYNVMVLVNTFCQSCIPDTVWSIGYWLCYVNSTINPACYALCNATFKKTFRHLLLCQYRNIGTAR
M5 ag = agonists of human muscarinic M5 receptor (CHRM5). P08912. CHO-K1 hM5 cells, Fluo-8 calcium fluorescence; 0% DMSO wells, 100% maximal acetylcholine response. activation, % at 3 µM. 0.19% of 360,000 active. AID 624037;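 active means activation above the run's mean over test compounds plus 3 SD, cut at about 23% in these data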;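 further: signal is peak over basal fluorescence ratio across the kinetic read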
M4 PAM = CHRM4 positive allosteric modulation; CHO-K1 hM4/Gqi5, Fluo-8 calcium fluorescence, ACh EC20; 0% = ACh EC20, 100% = maximal ACh; activation, % at 3 µM; 0.4% of 360,000 active;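 active means activation above its plate's cutoff, the mean activation of sample wells plus 3 SD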
CHRM4 agonist = CHRM4 agonism in calcium assay; CHO-K1 hM4/Gqi5, Fluo-8 calcium fluorescence; vehicle 0%, full acetylcholine response 100%; activation, % at 3 µM; 0.14% of 360,000 active; AID 624127;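 active means activation above the run mean over all test wells plus 3 SD, cut at about 32% in these data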;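 further: peak over basal fluorescence ratio per well then scaled between controls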
M5 PAM = positive allosteric modulators of human muscarinic M5 receptor. P08912. CHO-K1 hM5, Fluo-8 calcium, ACh EC20 PAM; 0% = ACh EC20, 100% = ACh EC100. activation, % at 3 µM. 0.3% of 360,000 active;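 active means activation above the run cutoff, the mean activation of all test compounds plus 3 SD, cut at about 18% in these data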
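System – CHO-K1 hM5 cells · Compound – 3 µM, single dose · Incubation – compound preincubation 140 s before EC20 acetylcholine addition · Technique – Fluo-8 calcium fluorescence · Measure – Max/basal fluorescence ratio as % of EC20–EC100 ACh window · Benchmarks – low control EC20 acetylcholine (0%), high control EC100 acetylcholine (100%) · Replication – singlicate, one well per test compound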
M5 antag = antagonists of human muscarinic M5 receptor (CHRM5) | CHO-hM5 cells, Fluo-8 calcium fluorescence, ACh EC80 | P08912 | inhibition, % at 3 µM | 0.59% of 360,000 active | AID 624040;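 active means inhibition above a per-plate cutoff, the mean of that plate's test compounds plus 3 SD, cut at about 27% in these data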
Hits are given with their value; ! = not confirmed by another sample.

`CC(Oc1ccc(F)cc1)c1ccnc2nc(/N=C/N(C)C)nn12` (centres undefined) gave CHRM4 antagonist inactive, M5 ag inactive, M4 PAM inactive, CHRM4 agonist inactive, M5 PAM inactive and M5 antag inactive.
Screening O=C1CC(N2CCc3ccccc32)C(=O)N1c1ccc(F)cc1 (centres undefined) returned CHRM4 antagonist inactive, M5 ag inactive, M4 PAM inactive, CHRM4 agonist inactive, M5 PAM inactive and M5 antag inactive.
Screening CN(C(=O)CN1C(=O)S/C(=C\c2ccccc2)C1=O)C1CCS(=O)(=O)C1 (centres undefined) returned CHRM4 antagonist inactive, M5 ag inactive, M4 PAM inactive, CHRM4 agonist inactive, M5 PAM inactive and M5 antag inactive.
`COc1ccc(OC)c(-c2nnc3n2N=C(c2ccc(OC)c(OCC4CC4)c2)CS3)c1` gave CHRM4 antagonist 29, M5 ag inactive, M4 PAM inactive, CHRM4 agonist inactive, M5 PAM inactive and M5 antag inactive.
`COCCN(C(=O)COC(=O)C12CC3CC(CC(Cl)(C3)C1)C2)c1c(N)n(Cc2ccccc2)c(=O)[nH]c1=O` gave CHRM4 antagonist inactive, M5 ag inactive, M4 PAM 27.0, CHRM4 agonist inactive, M5 PAM inactive and M5 antag inactive.
For S=c1c2c(nc3nc[nH]n13)CCC2 the results were CHRM4 antagonist inactive, M5 ag inactive, M4 PAM inactive, CHRM4 agonist inactive, M5 PAM 18 and M5 antag inactive.
Screening Cc1ccc(S(=O)(=O)Nc2ccc(-c3ccc4nncn4n3)cc2)cc1 returned CHRM4 antagonist inactive, M5 ag inactive, M4 PAM inactive, CHRM4 agonist inactive, M5 PAM inactive and M5 antag inactive.
`CCCc1nc2c3ccccc3ccn2c1Cc1cccc(F)c1` gave CHRM4 antagonist 57, M5 ag inactive, M4 PAM inactive, CHRM4 agonist inactive, M5 PAM inactive and M5 antag 47.
For Cc1cccc(N/C(N)=N/c2nc(C)cc(C)n2)c1 the results were CHRM4 antagonist inactive, M5 ag inactive, M4 PAM inactive, CHRM4 agonist 37, M5 PAM inactive and M5 antag inactive.
Screening O=C(NCCCN1CCN(c2ccccc2F)CC1)Nc1ccccc1[N+](=O)[O-] returned CHRM4 antagonist inactive, M5 ag inactive, M4 PAM inactive, CHRM4 agonist inactive, M5 PAM inactive and M5 antag inactive.
`CC1CCCN(c2ccc(C(=O)OCC(=O)N3c4ccccc4Sc4ccccc43)cc2[N+](=O)[O-])C1` (centres undefined) gave CHRM4 antagonist 30, M5 ag inactive, M4 PAM inactive, CHRM4 agonist inactive, M5 PAM inactive and M5 antag inactive.
`C(=C\c1ccccc1)/CN1CCN(C(c2ccccc2)c2nnnn2C2CCCC2)CC1` (centres undefined) gave CHRM4 antagonist inactive, M5 ag inactive, M4 PAM inactive, CHRM4 agonist inactive, M5 PAM inactive and M5 antag 44.2.
CC(Oc1ccc(C(C)(C)C)cc1)c1ccnc2nc(/N=C/N(C)C)nn12 (centres undefined) was read as CHRM4 antagonist 44, M5 ag inactive, M4 PAM inactive, CHRM4 agonist inactive, M5 PAM inactive and M5 antag inactive.
O=C(O)c1ccccc1C(=O)c1cccc2c(Br)cccc12 was read as CHRM4 antagonist inactive, M5 ag inactive, M4 PAM inactive, CHRM4 agonist inactive, M5 PAM inactive and M5 antag inactive.
`CCOc1ccccc1NC(=O)CSc1nncc2ccccc12` gave CHRM4 antagonist inactive, M5 ag inactive, M4 PAM inactive, CHRM4 agonist inactive, M5 PAM inactive and M5 antag inactive.
Cc1cc(C)c2c(=O)n(CC(=O)Nc3ccc(Br)c(C)c3)sc2n1 was read as CHRM4 antagonist inactive, M5 ag inactive, M4 PAM inactive, CHRM4 agonist inactive, M5 PAM inactive and M5 antag inactive.
For Cc1c(C(=O)N2CCN(c3ccccn3)CC2)oc2c1C(=O)CC(C)(C)C2 the results were CHRM4 antagonist inactive, M5 ag inactive, M4 PAM inactive, CHRM4 agonist inactive, M5 PAM inactive and M5 antag inactive.
Screening COc1ccc(N(CC(=O)Nc2ccccc2OC)S(=O)(=O)c2ccc(NC(C)=O)cc2)cc1 returned CHRM4 antagonist inactive, M5 ag inactive, M4 PAM inactive, CHRM4 agonist inactive, M5 PAM inactive and M5 antag 31.8.
For CC(=O)Nc1ccc(N/C(N)=N/c2nc(C)cc(C)n2)cc1 the results were CHRM4 antagonist inactive, M5 ag inactive, M4 PAM inactive, CHRM4 agonist inactive, M5 PAM inactive and M5 antag inactive.
CCOC(=O)C1CCCN(c2nc3ccccc3nc2C(C#N)C(=O)OC(C)C)C1 (centres undefined) was read as CHRM4 antagonist inactive, M5 ag inactive, M4 PAM 21, CHRM4 agonist inactive, M5 PAM inactive and M5 antag inactive.
For O=C(CCc1nc2sc3c(c2c(=O)[nH]1)CCCC3)N1CCN(c2ccccc2)CC1 the results were CHRM4 antagonist inactive, M5 ag inactive, M4 PAM inactive, CHRM4 agonist inactive, M5 PAM inactive and M5 antag inactive.
For O=C(Nc1ccccc1N1CCOCC1)c1cc(-c2ccco2)nc2ccccc12 the results were CHRM4 antagonist 35, M5 ag inactive, M4 PAM inactive, CHRM4 agonist inactive, M5 PAM inactive and M5 antag inactive.
For COc1ccc(NC(=O)C2CCN(S(C)(=O)=O)CC2)c(OC)c1 the results were CHRM4 antagonist inactive, M5 ag inactive, M4 PAM inactive, CHRM4 agonist inactive, M5 PAM inactive and M5 antag inactive.
CN1C(=O)c2ccc(N3CCCC3)cc2C1=O was read as CHRM4 antagonist inactive, M5 ag inactive, M4 PAM inactive, CHRM4 agonist inactive, M5 PAM inactive and M5 antag inactive.
Screening COc1ccc(-c2nnc(OC)c3ccccc23)cc1 returned CHRM4 antagonist 35, M5 ag inactive, M4 PAM inactive, CHRM4 agonist inactive, M5 PAM inactive and M5 antag inactive.
For Cc1cnc(CNC(=O)c2ccc3sc([C@@H]4O[C@H](CO)[C@H](O)[C@H](O)[C@H]4O)nc3c2)cn1 the results were CHRM4 antagonist inactive, M5 ag inactive, M4 PAM inactive, CHRM4 agonist inactive, M5 PAM inactive and M5 antag inactive.
`CCOc1ccc(S(=O)(=O)N2CCC(C(=O)N3CCCCCC3)CC2)cc1C` gave CHRM4 antagonist inactive, M5 ag inactive, M4 PAM inactive, CHRM4 agonist inactive, M5 PAM 50 and M5 antag inactive.
Screening O=C(Nc1cccnc1)Nc1cc(Cl)cc(Cl)c1 returned CHRM4 antagonist inactive, M5 ag inactive, M4 PAM inactive, CHRM4 agonist inactive, M5 PAM inactive and M5 antag 30.
